Results reported in ChEMBL document CHEMBL3860041, “Synthesis, biological evaluation and molecular modeling study of some new methoxylated 2-benzylthio-quinazoline-4(3H)-ones as nonclassical antifolates” (Bioorg Med Chem Lett, 2016).

Assays:
Assay type in all cases: functional
Cancer cell lines [1] = experiment: Potency index, ratio of 5-fluorouracil GI50 to compound GI50 for human ovarian cancer cells
How it was run: (§1)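 GI50 for each cell line came from NCI panel testing over a 5-log dose range, with 5-fluorouracil tested alongside as the reference drug. The index relates the 5-fluorouracil GI50 to the compound GI50 within each tumour subpanel.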

[2] = Growth inhibition of human MDA-MB-231 cells at 10 uM after 48 hrs by SRB assay relative to control; details: MDA-MB-231, 48 h, read-out: GI
How it was run: (§2)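 NCI 60-cell-line panel, nine tumor subpanels; compounds tested at a single dose of 10 μM in the primary screen.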

[3] = Growth inhibition of human HCC2998 cells at 10 uM after 48 hrs by SRB assay relative to control; details: HCC 2998, 48 h, read-out: GI; how it was run: as §2
Cancer cell lines [4] = experiment: Potency index, ratio of 5-fluorouracil GI50 to compound GI50 for human non-small cell lung cancer cells; how it was run: as §1
[5] = Growth inhibition of human non-small cell lung cancer cells after 48 hrs by SRB assay; details: Cancer cell lines
How it was run: (§3)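 Follow-up NCI panel testing over a 5-log dose range for each cell line. GI50, TGI and LC50 were monitored, with 5-fluorouracil run as the positive control. Values are grouped by tumour subpanel.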

Cancer cell lines [6] = experiment: Potency index, ratio of 5-fluorouracil GI50 to compound GI50 for human colon cancer cells; how it was run: as §1
[7] = Growth inhibition of human Hs 578T cells at 10 uM after 48 hrs by SRB assay relative to control; details: read-out: GI; how it was run: as §2
Leukemia cell = experiment: Potency index, ratio of 5-fluorouracil GI50 to compound GI50 for human leukemia cells; how it was run: as §1
[8] = Growth inhibition of human SF295 cells at 10 uM after 48 hrs by SRB assay relative to control; details: SF-295, 48 h, read-out: GI; how it was run: as §2
[9] = Growth inhibition of human SN12C cells at 10 uM after 48 hrs by SRB assay relative to control; details: read-out: GI
How it was run: (§4)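 Primary screen across the full NCI 60 human tumour cell line panel, which covers nine tumour subpanels. A single dose of 10 μM was applied to each line, and growth was recorded for each cell line.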

[10] = Growth inhibition of human KM12 cells at 10 uM after 48 hrs by SRB assay relative to control; details: KM12, 48 h, read-out: GI; how it was run: as §2
[11] = Growth inhibition of human colon cancer cells after 48 hrs by SRB assay; details: Cancer cell lines; how it was run: as §3
[12] = Growth inhibition of human OVCAR8 cells at 10 uM after 48 hrs by SRB assay relative to control; details: OVCAR-8, 48 h, read-out: GI; how it was run: as §2
[13] = Growth inhibition of human T47D cells at 10 uM after 48 hrs by SRB assay relative to control; details: read-out: GI; how it was run: as §4
[14] = Growth inhibition of human HOP62 cells at 10 uM after 48 hrs by SRB assay relative to control; details: HOP-62, 48 h, read-out: GI; how it was run: as §2
[15] = Growth inhibition of human ovarian cancer cells after 48 hrs by SRB assay; details: Cancer cell lines; how it was run: as §3
Melanoma cell = experiment: Potency index, ratio of 5-fluorouracil GI50 to compound GI50 for human melanoma cells; how it was run: as §1
[16] = Growth inhibition of human MALME-3M cells at 10 uM after 48 hrs by SRB assay relative to control; details: read-out: GI; how it was run: as §2
[17] = Growth inhibition of human OVCAR5 cells at 10 uM after 48 hrs by SRB assay relative to control; details: OVCAR-5, 48 h, read-out: GI; how it was run: as §2
[18] = Growth inhibition of human NCI-H460 cells at 10 uM after 48 hrs by SRB assay relative to control; details: NCI-H460, 48 h, read-out: GI; how it was run: as §2
[19] = Growth inhibition of human renal cancer cells after 48 hrs by SRB assay; details: Cancer cell lines; how it was run: as §3
[20] = Growth inhibition of human M14 cells at 10 uM after 48 hrs by SRB assay relative to control; details: M14, 48 h, read-out: GI; how it was run: as §2
[21] = Growth inhibition of human 786-0 cells at 10 uM after 48 hrs by SRB assay relative to control; details: 786-0, 48 h, read-out: GI; how it was run: as §2
[22] = Growth inhibition of human U251 cells at 10 uM after 48 hrs by SRB assay relative to control; details: U-251, 48 h, read-out: GI; how it was run: as §4
[23] = Growth inhibition of human A549 cells at 10 uM after 48 hrs by SRB assay relative to control; details: A549, 48 h, read-out: GI; how it was run: as §2
[24] = Growth inhibition of human NCI-322M cells at 10 uM after 48 hrs by SRB assay relative to control; details: read-out: GI; how it was run: as §2
[25] = Growth inhibition of human SK-MEL-2 cells at 10 uM after 48 hrs by SRB assay relative to control; details: SK-MEL-2, 48 h, read-out: GI; how it was run: as §4
[26] = Growth inhibition of human HCT15 cells at 10 uM after 48 hrs by SRB assay relative to control; details: HCT-15, 48 h, read-out: GI; how it was run: as §2
[27] = Growth inhibition of human NCI/ADR-RES cells at 10 uM after 48 hrs by SRB assay relative to control; details: read-out: GI; how it was run: as §2
[28] = Growth inhibition of human melanoma cells after 48 hrs by SRB assay; details: Melanoma cell; how it was run: as §3
[29] = Growth inhibition of human PC3 cells at 10 uM after 48 hrs by SRB assay relative to control; details: PC-3, 48 h, read-out: GI; how it was run: as §2
[30] = Growth inhibition of human HL-60(TB) cells at 10 uM after 48 hrs by SRB assay relative to control; details: HL-60, 48 h, read-out: GI
How it was run: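 NCI disease-oriented human tumour cell line screen: primary single-dose assay at 10 μM across the full 60-cell-line panel spanning nine tumour subpanels.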

[31] = Growth inhibition of human SKOV3 cells at 10 uM after 48 hrs by SRB assay relative to control; details: SK-OV-3, 48 h, read-out: GI; how it was run: as §4
[32] = Growth inhibition of human MDA-MB-468 cells at 10 uM after 48 hrs by SRB assay relative to control; details: MDA-MB-468, 48 h, read-out: GI; how it was run: as §2
[33] = Growth inhibition of human NCI-H522 cells at 10 uM after 48 hrs by SRB assay relative to control; details: NCI-H522, 48 h, read-out: GI; how it was run: as §2
[34] = Growth inhibition of human RXF393 cells at 10 uM after 48 hrs by SRB assay relative to control; details: RXF 393, 48 h, read-out: GI; how it was run: as §2

COc1cc(CSc2nc3ccc(C)cc3c(=O)n2Cc2ccccc2)cc(OC)c1OC
RatioGI50 (Cancer cell lines [1]): 10
inhibition of growth at 10 µM [2]: 55.6%
inhibition of growth at 10 µM [3]: 57%
RatioGI50 (Cancer cell lines [4]): 10
GI50 [5]: 4 µM
LC50 (concentration killing 50% of cells) [5]: 98.2 µM
TGI [5]: 65.9 µM
RatioGI50 (Cancer cell lines [6]): 10
inhibition of growth at 10 µM [7]: 79.3%
RatioGI50 (Leukemia cell): 10
inhibition of growth at 10 µM [8]: 69%
inhibition of growth at 10 µM [9]: 60%
inhibition of growth at 10 µM [10]: 74.7%
GI50 [11]: 1.6 µM
LC50 [11]: 87.1 µM
TGI [11]: 76.1 µM
inhibition of growth at 10 µM [12]: 64.9%
inhibition of growth at 10 µM [13]: 65.9%
inhibition of growth at 10 µM [14]: 60%
GI50 [15]: 3.3 µM
LC50 (50% lethal concentration) [15]: 92.7 µM
TGI [15]: 57.6 µM
RatioGI50 (Melanoma cell): 10
inhibition of growth at 10 µM [16]: 70%
inhibition of growth at 10 µM [17]: 54.7%
inhibition of growth at 10 µM [18]: 82.3%
GI50 [19]: 4.3 µM
LC50 [19]: 97.9 µM
TGI [19]: 61.4 µM
inhibition of growth at 10 µM [20]: 64.4%
inhibition of growth at 10 µM [21]: 53.2%
inhibition of growth at 10 µM [22]: 67%
inhibition of growth at 10 µM [23]: 60%
inhibition of growth at 10 µM [24]: 53.8%
inhibition of growth at 10 µM [25]: 99.1%
inhibition of growth at 10 µM [26]: 70.8%
inhibition of growth at 10 µM [27]: 87.3%
GI50 [28]: 3.2 µM
LC50 [28]: > 100 µM
TGI [28]: 58.4 µM
inhibition of growth at 10 µM [29]: 54.1%
inhibition of growth at 10 µM [30]: 83%
inhibition of growth at 10 µM [31]: 76.1%

COc1ccc(-n2c(SCc3cc(OC)c(OC)c(OC)c3)nc3ccc(C)cc3c2=O)c(OC)c1
RatioGI50 (Cancer cell lines [1]): 2 - 10
inhibition of growth at 10 µM [2]: 55.2%
inhibition of growth at 10 µM [3]: 54.5%
RatioGI50 (Cancer cell lines [4]): 2 - 10
GI50 [5]: 17.7 µM
LC50 (concentration killing 50% of cells) [5]: > 100 µM
TGI [5]: 96.5 µM
RatioGI50 (Cancer cell lines [6]): 2 - 10
inhibition of growth at 10 µM [7]: 93.3%
RatioGI50 (Leukemia cell): 2 - 10
inhibition of growth at 10 µM [8]: 93.7%
inhibition of growth at 10 µM [9]: 54.8%
inhibition of growth at 10 µM [10]: 81.9%
GI50 [11]: 4.4 µM
LC50 [11]: > 100 µM
TGI [11]: 87.4 µM
inhibition of growth at 10 µM [12]: 54.5%
inhibition of growth at 10 µM [13]: 66.9%
inhibition of growth at 10 µM [14]: 52.6%
inhibition of growth at 10 µM [32]: 83%
GI50 [15]: 5.1 µM
LC50 (50% lethal concentration) [15]: > 100 µM
TGI [15]: 86.7 µM
RatioGI50 (Melanoma cell): 2 - 10
inhibition of growth at 10 µM [16]: 74.5%
inhibition of growth at 10 µM [17]: 56.8%
inhibition of growth at 10 µM [33]: < 10%
inhibition of growth at 10 µM [18]: 95.4%
GI50 [19]: 15.4 µM
LC50 [19]: > 100 µM
TGI [19]: 92.5 µM
inhibition of growth at 10 µM [20]: 88.8%
inhibition of growth at 10 µM [21]: 70.4%
inhibition of growth at 10 µM [22]: 75.2%
inhibition of growth at 10 µM [23]: 81.1%
inhibition of growth at 10 µM [24]: 72%
inhibition of growth at 10 µM [25]: < 10%
inhibition of growth at 10 µM [26]: 76.4%
inhibition of growth at 10 µM [34]: 80.4%
inhibition of growth at 10 µM [27]: 98.6%
GI50 [28]: 4.2 µM
LC50 [28]: 89.9 µM
TGI [28]: 77.4 µM
inhibition of growth at 10 µM [29]: 91.3%
inhibition of growth at 10 µM [31]: 54.7%
